Measurements: ChEMBL document CHEMBL2321840, “Synthesis and structure-activity relationships of indazole arylsulfonamides as allosteric CC-chemokine receptor 4 (CCR4) antagonists” (J Med Chem, 2013)

tested on: not listed separately; assay: Dissociation constant, pKa of the compound; assay type: physicochemical; conditions: not given

Row | pKa | Structure (SMILES)
1 | 6.03 | CC(=O)NCc1cccc(Cn2nc(NS(=O)(=O)c3ccc(Cl)s3)c3c(Cl)cccc32)c1
2 | 7.06 | COc1cccc2c1c(NS(=O)(=O)c1cccc(Cl)c1)nn2Cc1cccc(CNC(=O)C(C)(C)O)c1
3 | 5.4 | CC(=O)NCc1cccc(Cn2nc(NS(=O)(=O)c3ccc(Cl)s3)c3c(C#N)cccc32)c1
4 | 6.12 | CC(=O)NCc1cccc(Cn2nc(NS(=O)(=O)c3ccc(Cl)s3)c3c(O)cccc32)c1
5 | 5.66 | CC(=O)NCc1cccc(Cn2nc(NS(=O)(=O)c3ccc(Cl)s3)c3c(CO)cccc32)c1
6 | 5.6 | CC(=O)NCc1cccc(Cn2nc(NS(=O)(=O)c3ccc(Cl)s3)c3c(C(F)F)cccc32)c1
7 | 5.62 | CC(=O)NCc1cccc(Cn2nc(NS(=O)(=O)c3ccc(Cl)s3)c3c(C(C)O)cccc32)c1 (stereo not given)
8 | 5.46 | CC(=O)NCc1cccc(Cn2nc(NS(=O)(=O)c3ccc(Cl)s3)c3c(C(C)(C)O)cccc32)c1

target: T1, C-C chemokine receptor type 4 (Homo sapiens, UniProt P51679); assay: Antagonist activity at CCR4 receptor in human whole blood assessed as F-actin polymerization after 30 mins by FACS-based flow cytometric analysis; conditions: read-out: pA2 (converted)
T1 sequence (P51679 whole entry): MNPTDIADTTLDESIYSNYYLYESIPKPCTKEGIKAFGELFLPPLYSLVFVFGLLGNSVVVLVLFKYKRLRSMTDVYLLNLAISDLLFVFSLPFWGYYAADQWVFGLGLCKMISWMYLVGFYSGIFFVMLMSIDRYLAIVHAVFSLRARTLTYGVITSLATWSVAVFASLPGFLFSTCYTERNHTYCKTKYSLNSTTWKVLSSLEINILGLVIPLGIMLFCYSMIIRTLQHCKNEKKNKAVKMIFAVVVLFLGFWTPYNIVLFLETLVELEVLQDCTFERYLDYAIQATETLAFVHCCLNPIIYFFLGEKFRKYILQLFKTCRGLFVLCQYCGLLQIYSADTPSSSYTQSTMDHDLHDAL

Row | Kb | Structure (SMILES)
9 | 6310 nM | CC(=O)NCc1cccc(Cn2nc(NS(=O)(=O)c3ccc(Cl)s3)c3c(Cl)cccc32)c1
10 | 794 nM | CC(=O)NCc1cccc(Cn2nc(NS(=O)(=O)c3ccc(Cl)s3)c3c(O)cccc32)c1
11 | 1000 nM | CC(=O)NCc1cccc(Cn2nc(NS(=O)(=O)c3ccc(Cl)s3)c3c(CO)cccc32)c1
12 | 7940 nM | CC(=O)NCc1cccc(Cn2nc(NS(=O)(=O)c3ccc(Cl)s3)c3c(C(F)F)cccc32)c1
13 | 501 nM | CC(=O)NCc1cccc(Cn2nc(NS(=O)(=O)c3ccc(Cl)s3)c3c(C(C)O)cccc32)c1 (stereo not given)

tested on: not listed separately; assay: Kinetic solubility of the compound by chemiluminescent nitrogen detection assay; assay type: physicochemical; conditions: read-out: Kinetic_solubility

Row | solubility kinetic | Structure (SMILES)
14 | ≥ 226 µg/mL | CC(=O)NCc1cccc(Cn2nc(NS(=O)(=O)c3ccc(Cl)s3)c3c(Cl)cccc32)c1
15 | ≥ 198 µg/mL | COc1cccc2c1c(NS(=O)(=O)c1cccc(Cl)c1)nn2Cc1cccc(CNC(=O)C(C)(C)O)c1
16 | ≥ 155 µg/mL | CC(=O)NCc1cccc(Cn2nc(NS(=O)(=O)c3ccc(Cl)s3)c3c(C#N)cccc32)c1
17 | ≥ 166 µg/mL | CC(=O)NCc1cccc(Cn2nc(NS(=O)(=O)c3ccc(Cl)s3)c3c(O)cccc32)c1
18 | ≥ 113 µg/mL | CC(=O)NCc1cccc(Cn2nc(NS(=O)(=O)c3ccc(Cl)s3)c3c(CO)cccc32)c1
19 | ≥ 188 µg/mL | CC(=O)NCc1cccc(Cn2nc(NS(=O)(=O)c3ccc(Cl)s3)c3c(C(F)F)cccc32)c1
20 | ≥ 208 µg/mL | CC(=O)NCc1cccc(Cn2nc(NS(=O)(=O)c3ccc(Cl)s3)c3c(C(C)O)cccc32)c1 (stereo not given)
21 | ≥ 159 µg/mL | CC(=O)NCc1cccc(Cn2nc(NS(=O)(=O)c3ccc(Cl)s3)c3c(C(C)(C)O)cccc32)c1

tested on: not listed separately; assay: Lipophilicity, log D of the compound by chromatographic analysis; assay type: physicochemical; conditions: not given
How it was run: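 Chromatographic log D measured at pH 7.4.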

Row | chromatographic logD | Structure (SMILES)
22 | 3.8 | CC(=O)NCc1cccc(Cn2nc(NS(=O)(=O)c3ccc(Cl)s3)c3c(Cl)cccc32)c1
23 | 4.5 | COc1cccc2c1c(NS(=O)(=O)c1cccc(Cl)c1)nn2Cc1cccc(CNC(=O)C(C)(C)O)c1
24 | 2.5 | CC(=O)NCc1cccc(Cn2nc(NS(=O)(=O)c3ccc(Cl)s3)c3c(C#N)cccc32)c1
25 | 2.9 | CC(=O)NCc1cccc(Cn2nc(NS(=O)(=O)c3ccc(Cl)s3)c3c(O)cccc32)c1
26 | 2.6 | CC(=O)NCc1cccc(Cn2nc(NS(=O)(=O)c3ccc(Cl)s3)c3c(CO)cccc32)c1
27 | 3.7 | CC(=O)NCc1cccc(Cn2nc(NS(=O)(=O)c3ccc(Cl)s3)c3c(C(F)F)cccc32)c1
28 | 2.7 | CC(=O)NCc1cccc(Cn2nc(NS(=O)(=O)c3ccc(Cl)s3)c3c(C(C)O)cccc32)c1 (stereo not given)
29 | 2.9 | CC(=O)NCc1cccc(Cn2nc(NS(=O)(=O)c3ccc(Cl)s3)c3c(C(C)(C)O)cccc32)c1

target: T1, C-C chemokine receptor type 4; assay: Antagonist activity at human recombinant CCR4 receptor expressed in CHO cell membranes by [35S]GTPgammaS binding assay; assay type: functional; conditions: not given

Row | IC50 | Structure (SMILES)
30 | 31.6 nM | CC(=O)NCc1cccc(Cn2nc(NS(=O)(=O)c3ccc(Cl)s3)c3c(Cl)cccc32)c1
31 | 50.1 nM | COc1cccc2c1c(NS(=O)(=O)c1cccc(Cl)c1)nn2Cc1cccc(CNC(=O)C(C)(C)O)c1
32 | 316 nM | CC(=O)NCc1cccc(Cn2nc(NS(=O)(=O)c3ccc(Cl)s3)c3c(C#N)cccc32)c1
33 | 12.6 nM | CC(=O)NCc1cccc(Cn2nc(NS(=O)(=O)c3ccc(Cl)s3)c3c(O)cccc32)c1
34 | 6.31 nM | CC(=O)NCc1cccc(Cn2nc(NS(=O)(=O)c3ccc(Cl)s3)c3c(CO)cccc32)c1
35 | 100 nM | CC(=O)NCc1cccc(Cn2nc(NS(=O)(=O)c3ccc(Cl)s3)c3c(C(F)F)cccc32)c1
36 | 20 nM | CC(=O)NCc1cccc(Cn2nc(NS(=O)(=O)c3ccc(Cl)s3)c3c(C(C)O)cccc32)c1 (stereo not given)
37 | 100 nM | CC(=O)NCc1cccc(Cn2nc(NS(=O)(=O)c3ccc(Cl)s3)c3c(C(C)(C)O)cccc32)c1

tested on: not listed separately; assay: Volume of distribution at steady state in CD rat at 1 mg/kg, iv and 1 mg/kg, po; assay type: ADME, organism-based; conditions: in vivo, read-out: Vdss
How it was run: (§1)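 CD rat pharmacokinetics, with compounds given as solutions in DMSO–PEG200–H₂O (5:45:50); one analogue used a 10:40:50 ratio.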

Row | Vd | Structure (SMILES)
38 | 1.2 L/kg | CC(=O)NCc1cccc(Cn2nc(NS(=O)(=O)c3ccc(Cl)s3)c3c(O)cccc32)c1
39 | 3.5 L/kg | CC(=O)NCc1cccc(Cn2nc(NS(=O)(=O)c3ccc(Cl)s3)c3c(C(C)O)cccc32)c1 (stereo not given)

tested on: not listed separately; assay: Oral bioavailability in CD rat at 1 mg/kg; assay type: ADME, organism-based; conditions: in vivo; how it was run: as §1

Row | bioavailability | Structure (SMILES)
40 | 12% | CC(=O)NCc1cccc(Cn2nc(NS(=O)(=O)c3ccc(Cl)s3)c3c(O)cccc32)c1
41 | 35% | CC(=O)NCc1cccc(Cn2nc(NS(=O)(=O)c3ccc(Cl)s3)c3c(C(C)O)cccc32)c1 (stereo not given)

tested on: not listed separately; assay: in vivo; conditions: CD, rat, iv, 1 mg/kg

Row | clearance | Structure (SMILES)
42 | 19 mL/min/kg | CC(=O)NCc1cccc(Cn2nc(NS(=O)(=O)c3ccc(Cl)s3)c3c(O)cccc32)c1
43 | 13 mL/min/kg | CC(=O)NCc1cccc(Cn2nc(NS(=O)(=O)c3ccc(Cl)s3)c3c(C(C)O)cccc32)c1 (stereo not given)

tested on: not listed separately; assay: in vivo; conditions: CD, rat, iv, 1 mg/kg; remark: another data set of the same source

Row | half-life | Structure (SMILES)
44 | 1.2 h | CC(=O)NCc1cccc(Cn2nc(NS(=O)(=O)c3ccc(Cl)s3)c3c(O)cccc32)c1
45 | 3.7 h | CC(=O)NCc1cccc(Cn2nc(NS(=O)(=O)c3ccc(Cl)s3)c3c(C(C)O)cccc32)c1 (stereo not given)
